Experimental data: ChEMBL document CHEMBL4190282, “The Conjugated Double Bond of Coniferyl Aldehyde Is Essential for Heat Shock Factor 1 Mediated Cytotoprotection” (J Nat Prod, 2017)
Active and inactive are the calls of the source. No cut-off for these calls is given here.

Assays:
L132 = assay: Cytotoxicity against human L-132 cells assessed as reduction in cell viability up to 20 uM after 24 hrs by MTT assay; format: cell-based; settings: l132, 24 h
In short: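 L132 cells treated 24 h at indicated doses up to 20 μM. MTT (5 mg/mL in PBS) 4 h at 37 °C, formazan dissolved in DMSO, absorbance at 540 nm converted to cell number via calibration curve. Celastrol positive control.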

[1] = target: T1, Heat shock factor protein 1 (Homo sapiens) (UniProt Q00613); assay: Activation of HSF1 in human NCI-H460 cells assessed as upregulation of HSP25 protein levels at 1 uM after 12 hrs by Western blot analysis; format: cell-based
T1 sequence (whole entry): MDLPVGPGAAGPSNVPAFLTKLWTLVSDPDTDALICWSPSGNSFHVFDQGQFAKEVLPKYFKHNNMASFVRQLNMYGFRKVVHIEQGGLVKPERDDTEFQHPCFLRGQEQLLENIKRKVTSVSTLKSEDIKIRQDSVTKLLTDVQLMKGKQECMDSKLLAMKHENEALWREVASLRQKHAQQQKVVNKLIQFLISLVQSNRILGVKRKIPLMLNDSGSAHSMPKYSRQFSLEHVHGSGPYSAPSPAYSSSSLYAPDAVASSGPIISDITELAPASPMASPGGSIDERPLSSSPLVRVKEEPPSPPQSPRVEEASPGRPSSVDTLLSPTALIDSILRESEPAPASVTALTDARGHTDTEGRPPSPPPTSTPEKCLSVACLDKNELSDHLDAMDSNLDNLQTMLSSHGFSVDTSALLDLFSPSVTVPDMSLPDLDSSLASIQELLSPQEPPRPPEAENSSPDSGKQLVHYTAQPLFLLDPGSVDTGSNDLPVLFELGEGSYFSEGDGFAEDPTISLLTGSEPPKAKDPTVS
In short: (§1)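 Cells were grown to 30% confluence and treated for 12 h. Equal protein amounts were lysed and cleared at 13 000 rpm for 30 min at 4 °C, then boiled in sample buffer for 5 min. Proteins were resolved by 8% or 12% SDS-PAGE and transferred to nitrocellulose. Membranes were blocked in 5% milk/PBST, given primary antibody for 18 h at 4 °C and an HRP secondary, and developed by ECL.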

[2] = target: T1, Heat shock factor protein 1 (Homo sapiens); assay: Activation of HSF1 in human NCI-H460 cells assessed as upregulation of HSP70 protein levels at 1 uM after 12 hrs by Western blot analysis; format: cell-based; in short: as §1
[3] = target: T1, Heat shock factor protein 1 (Homo sapiens); assay: Activation of HSF1 in human NCI-H460 cells assessed as upregulation of HSP25 protein levels at 10 to 30 uM after 12 hrs by Western blot analysis; format: cell-based
In short: (§2)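 NCI-H460 cells treated 12 h at 10 or 30 μM; HSF1, HSP27 and HSP70 detected by Western blot.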

[4] = target: T1, Heat shock factor protein 1 (Homo sapiens); assay: Activation of HSF1 in human NCI-H460 cells expressing pGL4-hsp70 construct assessed as upregulation of hsp70 promoter activity at 10 to 30 uM after 12 hrs by luciferase reporter gene assay; format: cell-based
In short: (§3)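 NCI-H460 cells stably carrying hsp25 or hsp70 promoter–luciferase reporters, seeded, treated after 24 h at 10 or 30 μM and harvested 12 h later. Lysate luciferase normalized to β-galactosidase; mean of three independent experiments, fold-change vs negative control.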

[5] = target: T1, Heat shock factor protein 1 (Homo sapiens); assay: Activation of HSF1 in human NCI-H460 cells expressing pGL4-hsp25 construct assessed as upregulation of hsp25 promoter activity at 10 to 30 uM after 12 hrs by luciferase reporter gene assay; format: cell-based; in short: as §3
[6] = target: T1, Heat shock factor protein 1 (Homo sapiens); assay: Activation of HSF1 in human NCI-H460 cells assessed as upregulation of HSP70 protein levels at 10 to 30 uM after 12 hrs by Western blot analysis; format: cell-based; in short: as §2
NCI-H460 = assay: Upregulation of HSF1 protein level in human NCI-H460 cells at 10 to 30 uM after 12 hrs by Western blot analysis; format: functional, cell-based; in short: as §2

SMILES | Activity (L132) | Activity [1] | Activity [2] | Activity [3] | Activity [4] | Activity [5] | Activity [6] | Activity (NCI-H460)
CC1=C(O)C(=O)C=C2C1=CC=C1[C@@]2(C)CC[C@@]2(C)[C@@H]3C[C@](C)(C(=O)O)CC[C@]3(C)CC[C@]12C [CELASTROL] | Toxic | Active | Active |  |  |  |  | 
COc1cc(CCCO)ccc1O |  |  |  | inactive | inactive | inactive | inactive | inactive
COc1cc(CCC=O)ccc1O |  |  |  | inactive | inactive | inactive | inactive | inactive
